Consider 48 sequences from the EternaBench riboswitch data.

The test system of this data set is MS2 coat protein. In words: apparent Kd, MS2 coat protein; higher = weaker binding; RNA-MaP array; FMN 200 µM where present. The method in brief: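 Stalled E. coli RNA polymerase transcribed the designs on Illumina sequencing-chip clusters. SNAP-549-labelled MS2 coat protein was titrated from 0.7 or 1.5 nM, doubling to 3 µM, without and then with constant ligand, in 100 mM Tris-HCl pH 7.5, 80 mM KCl, 4 mM MgCl2, BSA, DTT, yeast tRNA and Tween-20. Per-cluster binding curves were fitted to green signal normalised to red-channel RNA signal and control-cluster median Fmax. The apparent Kd is the median of the filtered fits.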

The mark [1] stands for this setting: designed as: ON switch for flavin mononucleotide, no ligand.
[2] abbreviates: ligand present: flavin mononucleotide, designed as: ON switch for flavin mononucleotide.
The mark [3] stands for this setting: designed as: OFF switch for flavin mononucleotide, no ligand.
Setting [4] is: ligand present: flavin mononucleotide, designed as: OFF switch for flavin mononucleotide.

Take “CUGUACAUAUCAGGAUAUCUAUUUCCUACAUGAGGAUCACCCAUGUAGGUGAUCACCCAAGUAAAGGAGAAGGGAUAUGUAUAG”: the apparent Kd (as a rule, the concentration giving half-maximal binding under the conditions of the assay) under setting [1] turned out to be 66.4 nM and the “apparent Kd” value under setting [2] is 23.7 nM.

Regarding “UUCGCUAAGGUGUAGCGAGGCUCGCAAGAAGGGUGAUGCACAUGAGGAUCACCCAUGUAAGCCUUACAGGAUAUUGCUUGCCGA”, the “apparent Kd” value was 509 nM under setting [1] and 40.7 nM under setting [2].

Consider “GGAUGUCAAAGACAUCCUUAACGAACAUGAGGAUCACCCAUGUAGGAUAUGCUACUCAAAGAGUAGCAGAAGGACAUGUGCCUU”, for which the “apparent Kd” value was determined as 34.5 nM under setting [3] and 270 nM under setting [4].

On to “AGCCCUGACGUCAGGAUAUCCGGCCAAUAGGCCAAGGAGAAGGGACAUGAGGAUCACCCAUGUGCUUGGGUCCG”, for which the “apparent Kd” value by setting is: under setting [3], 23.7 nM; under setting [4], 37 nM.

On to “CCAGAUAUGUAAGGAUAUAUAGUGGAAUACACUAUAGAAGGUAUGUGAGAACAUGAGGAUCACCCAUGUCAUUGGAUAUCUGGA”, for which the “apparent Kd” value runs as follows: under setting [1], 37.1 nM; under setting [2], 39.3 nM.

For the sequence “CGAGUUUUUGAGAAGGCAUAUAAUAAGAUUUCCCAUGUUAACAUGAGGAUCACCCAUGUUUAGUAUGAGGAUAUCAGUAGGUCG”, the “apparent Kd” value is 5.79 nM under setting [3] and 5.8 nM under setting [4].

Turning to “GCGGCUAGUGCAGGAUAUCGGCGCGUGUAGUGCCGAGAAGGGCACAUGAGGAUCACCCAUGUGAUCAAUCACUGCUAAGGCCGC”, the “apparent Kd” value was 5.26 nM under setting [3] and 5.4 nM under setting [4].

For the sequence “GCACCUGCGUAGAAGGUACUAUAUAAUGCAGUGUAAGGAUAUACAUACAUGAGGAUCACCCAUGUAAAUGGAAUUUGCAGGUGC”, the “apparent Kd” value was determined as 12.2 nM under setting [1] and 10.3 nM under setting [2].

With “CUAGUAUAUCAGGAUAUGAUUUUGUGUAGUUGGUCAGAAGGGAUGACAUGAGGAUCACCCAUGUUAAGGAGUGA”, the “apparent Kd” value is, setting by setting: under setting [3], 122 nM; under setting [4], 146 nM.

For “CCUGUGUGAGGAUAUGGUGUUGGCAAAAAGGAAUAGCUCCUCCAGAAGGCACAUGAGGAUCACCCAUGUCGUGG”, the “apparent Kd” value is, setting by setting: under setting [3], 15.2 nM; under setting [4], 36 nM.

For “GCUGACGAUGUAGGAUAUCUCGACGAUAAGUCGAGAGAAGGACAUGAGGAUCACCCAUGUAAAAUCCCGUCAGCGAGGAAACUC”, the “apparent Kd” value is 16.4 nM under setting [3] and 23.1 nM under setting [4].

“CACAAGUAUAACGAUUUCAAGGCACAGGAUAUGAGUGUGCACAUGAGGAUCACCCAUGUUAUAACUUAGAAGGGUGACCAUCGC”: the “apparent Kd” value is, setting by setting: under setting [1], 402 nM; under setting [2], 433 nM.

For “CGUAAGAUGCAGAAGGUGUUAGCUAGAGCUACGACAUGAGGAUCACCCAUGUACUAGAAACAGUACAAGGAUAUGCAUCUUACC”, the “apparent Kd” value by setting is: under setting [1], 18.8 nM; under setting [2], 6.58 nM.

On to “AUUUCGUUAGCAGGAUAUGGACAGGCCUGUCCGUAUUGAGUCAGUAACAUGAGGAUCACCCAUGUCCAGAAGGGCUCGAAGUAU”, for which the “apparent Kd” value reads like this: under setting [3], 7.83 nM; under setting [4], 15.3 nM.

On to “GGAUAGGACAGAGGAUAUACGUGGUAGAGAUACUAGCAAAAUUUCCUCACAUGAGGAUCACCCAUGUAGAAGGCUGUCCUAUCG”, for which the “apparent Kd” value reads like this: under setting [3], 532 nM; under setting [4], 19.1 nM.

“UCUCUUCUGUAGAAGGCCCAACUUGUGAAGGCAACGAUGCUAUAGAAGUAGGGAGGAUAUACAUGAGGAUCACCCAUGUAGGAA”: the “apparent Kd” value came out at 9.28 nM under setting [3] and 13.4 nM under setting [4].

Regarding “GUGUACGGAGGAUAUGCUGGAAUCUAGCGAAGCUAGGUUCCACAUGAGGAUCACCCAUGUAGAAGGUCGUACAC”, the “apparent Kd” value under setting [3] was determined as 39.3 nM and the “apparent Kd” value under setting [4] is 16.1 nM.

With “ACCGUAUGAACAUGAGGAUCACCCAUGUAUCCGAAAGGGAAUGAGGAUAUCGAUAGCAAAGCUAUCGAGAAGGCAUGGGACGGU”, the “apparent Kd” value is, setting by setting: under setting [1], 460 nM; under setting [2], 434 nM.

As for “AUUGAUAGCACAGGAUAUUGAGAUUUGAAUUGACAAGAAGGGUGUACAUGAGGAUCACCCAUGUAAUGGCUGCCUCGUUGAUUA”, the “apparent Kd” value under setting [3] turned out to be 57.8 nM and the “apparent Kd” value under setting [4] is 132 nM.

Regarding “AGCCGUGUACAGAAGGGCGACAUGAGGAUCACCCAUGUCUCCUUGUUGGUCGUAGGAUAUGUACCGUGGCUCUCUACUGUGGGA”, the “apparent Kd” value by setting is: under setting [3], 5.96 nM; under setting [4], 7.28 nM.

Consider “UUUUAAUAAGAGAAGGAGGACUUCAUGAGGAUCACCCAUGUGUUAGUACUUAGGAUAUUUAAUAACAUGAGGAUCACCCAUGUC”, for which the “apparent Kd” value by setting is: under setting [1], 44.1 nM; under setting [2], 43 nM.

For the sequence “GCAUGCUAUGUCAGGAUAUACCUCUGGAUACAUAGGUAGAAGGGACAUGAGGAUCACCCAUGUCCUCAUCAUGC”, the “apparent Kd” value was found to be 12.4 nM under setting [3] and 23.8 nM under setting [4].

As to “CGACCCUGAACGAAAUCAUGCAGUCAGGAUAUACAUGAGGAUCACCCAUGUGCGUACCAACUCGUGUAGAAGGGACUUUCAGGA”, the “apparent Kd” value reads like this: under setting [3], 15.6 nM; under setting [4], 32.3 nM.

Consider “AUGCUUCACACAGGAUAUUACAACAUGAGGAUCACCCAUGUACAUGACAUGAGGAUCACCCAUGUUAAGAAGGGUGUGAAGCAU”, for which the “apparent Kd” value is 261 nM under setting [3] and 505 nM under setting [4].

Take “CUAGCGUAUGUAGGAUAUCGGACUGUUUCAGUCUGAGAAGGACAUGAGGAUCACCCAUGUAUAGCUACGUGAGUAGCUCGCUAG”: the “apparent Kd” value under setting [3] worked out at 20.4 nM and the “apparent Kd” value under setting [4] was 32.4 nM.

For the sequence “GACUUGUCAGGAUAUCUUACAUAAACAUCGUAGUUACAAUUGGAGAAGGGACAUGAGGAUCACCCAUGUUUGGC”, the “apparent Kd” value is 28 nM under setting [3] and 25.4 nM under setting [4].

With “AUCAGCUCGUCAGGAUAUACGUCACUGCGUCAGCACUGUGGUAAGAUCACAUGAGGAUCACCCAUGUAGAAGGGACGAGCUGAU”, the “apparent Kd” value under setting [3] was 17.7 nM and the “apparent Kd” value under setting [4] was found to be 172 nM.

As for “UUCAGGGAUCAAGGAUAUCUAUAUUCAUGAGGACAUGAGGAUCACCCAUGUUGAUUACCCAUGAGGGAGAAGGUGAACAUGAGG”, the “apparent Kd” value was found to be 44.2 nM under setting [1] and 18.7 nM under setting [2].

As to “GCCGCUGUAGGAUAUGCCAGGGUGGCAGCUUGAUGUGUGGCACAUGAGGAUCACCCAUGUAGAAGGACAGAAAG”, the “apparent Kd” value under setting [3] was 18.7 nM and the “apparent Kd” value under setting [4] is 50.8 nM.

Regarding “UCAAGAAGGCAGAAGGGUCCUCACAUGAGGAUCACCCAUGUAGAUAUGGAUAGGAUAUGUCUAGAGAAGUGUUGCUCUAAGGGU”, the “apparent Kd” value was 1050 nM under setting [1] and 159 nM under setting [2].

Regarding “CCGGAAAUGGAGGAUAUAGGAGUCGAUAGACACCUAGAAGGUCAUACAUGAGGAUCACCCAUGUGUCCUACCGG”, the “apparent Kd” value under setting [3] was determined as 17.2 nM and the “apparent Kd” value under setting [4] came to 19.1 nM.

With “UGUCAGAGCAGAGGAUAUUACAUGAGGAUCACCCAUGUAUGAACCAAUAGCUGGAAACAGCAAUGUAAGAAGGCUGCUCCGACA”, the “apparent Kd” value was determined as 11.9 nM under setting [3] and 130 nM under setting [4].

Take “UGUCCAUAGCAGAAGGACAUGAAUAACCAUGAAAACAUGAGGAUCACCCAUGUAGGAUAUGCUAUGGACUAAGAGCGAAAGCUC”: the “apparent Kd” value reads like this: under setting [3], 15 nM; under setting [4], 175 nM.

Turning to “CCUCCACAUGAGGAUCACCCAUGUCAGGAUAUCGUGUGUGCGUUUUCGGUCUUUCGCGCGAGAAGGGACGUCUG”, the “apparent Kd” value runs as follows: under setting [3], 30.6 nM; under setting [4], 34.9 nM.

As to “GGAUAGGACAGAGGAUAUACGUUCUAGAGAUACUAGCAAAAUUUCCUCACAUGAGGAUCACCCAUGUAGAAGGCUGUCCUAUCG”, the “apparent Kd” value under setting [3] was 15.1 nM and the “apparent Kd” value under setting [4] came to 282 nM.

With “GCCGAAGGACCCUGACGGGUCGGCUAGGAUAUACAUGAGGAUCACCCAUGUGCGGUUAUUCACGAGUAGAAGGAGCCUCGGCAA”, the “apparent Kd” value was determined as 101 nM under setting [3] and 80.9 nM under setting [4].

Regarding “GUCAUACAUGAGGAUCACCCAUGUAAGGAUAUGCUAGCGGUCGGAAGAAUGACUGCUAGCAGAAGGUACAUGAU”, the “apparent Kd” value reads like this: under setting [3], 64.1 nM; under setting [4], 121 nM.

Take “AUUAUUUAUAGUUAUUGGUAUUUGACAGAAGGUGAAAGUGUCACAUGAGGAUCACCCAUGUUCUUCAAGGAUAUGUUGGUAUAC”: the “apparent Kd” value reads like this: under setting [1], 66.1 nM; under setting [2], 11.8 nM.

With “UUUUAACAUGAGGAUCACCCAUGUGAGGAUAUCGAAAUUUAUAUUAAUAUUUUUAAAUCGAGAAGGCACAUUUU”, the “apparent Kd” value runs as follows: under setting [3], 121 nM; under setting [4], 109 nM.

On to “GUAGAACAUGAGGAUCACCCAUGUGAUUACGAUGUAGGAUAUGGGCAUGAGAAGUCAUUUCUAGAAGGGCAGAUAA”, for which the “apparent Kd” value is 141 nM under setting [1] and 154 nM under setting [2].

As for “UGUCGGAGCAGAGGAUAUUACAUGAGGAUCACCCAUGUAUGAACCAAUAGCUGGAAACAGCAAUGUAAGAAGGCAGCUCCGACA”, the “apparent Kd” value runs as follows: under setting [3], 5.11 nM; under setting [4], 8.82 nM.

For the sequence “GUAUUUUUACAGAAGGUGUAUUACAUGAGGAUCACCCAUGUUUUAUGGAAUAAAGAUUUUAUUUACAAGGAUAUGUACUAUUUU”, the “apparent Kd” value under setting [1] was determined as 31.7 nM and the “apparent Kd” value under setting [2] was 20.6 nM.

For “GGUACCAUCACAGGAUAUGCUUUUCUUUGGGAAGCAGAAGGGUGUAACAUGAGGAUCACCCAUGUGGUGCCAGGGCGCGAGCCC”, the “apparent Kd” value was 205 nM under setting [1] and 15.4 nM under setting [2].

As for “AAUAACAGAGGAUAUACUAUUUUAUGUGUUUAUUGUUUUAAACAUGAGGAUCACCCAUGUAGAAGGCUGAAUGA”, the “apparent Kd” value reads like this: under setting [3], 37.6 nM; under setting [4], 54.4 nM.

As to “UUUAGUUCAGGAUAUGUAGAUUUUAACAUGAGGAUCACCCAUGUAGAUCCUGAAUUAACUACAGAAGGGAACAUUU”, the “apparent Kd” value is, setting by setting: under setting [3], 19.8 nM; under setting [4], 88.6 nM.

As to “GACGAGGGAGGAUAUGCACGAGGGAUAUCUGACAUGCCUAUACAUGAGGAUCACCCAUGUAGAAGGCCCAGAUA”, the “apparent Kd” value under setting [3] is 10.6 nM and the “apparent Kd” value under setting [4] worked out at 13.1 nM.

With “UUAUUAUAUGUAGGAUAUGCAUAUUAGUAUUGUGCAGAAGGACAUGAGGAUCACCCAUGUAUAUUAUUAUUAUAUAUUAUAUAU”, the “apparent Kd” value under setting [3] was 14.6 nM and the “apparent Kd” value under setting [4] worked out at 21.4 nM.

As for “UUGCUCAAAUGGGCAGGGACCUCACAUGAGGAUCACCCAUGUCAGGAUAUCCUAGUUUGGACGUAGGAGAAGGGACAGAGUAUC”, the “apparent Kd” value by setting is: under setting [3], 227 nM; under setting [4], 171 nM.
